Test results reported in ChEMBL document CHEMBL4373712, “Bioactivatable Pseudotripeptidization of Cyclic Dipeptides To Increase the Affinity toward Oligopeptide Transporter 1 for Enhanced Oral Absorption: An Application to Cyclo(l-Hyp-l-Ser) (JBP485)” (J Med Chem, 2019).
Activity calls are given as the source filed them. The rule behind the calls is not given here.

Experiments:
[1] = Tmax in Sprague-Dawley rat at 12 mg/kg, po by UPLC-MS/MS analysis; assay type: ADME, organism-based; details: in vivo
How it was run: (§1)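 Fasted male SD rats (200–250 g), oral 12 mg/kg (prodrugs calculated as JBP485). Jugular blood 0.083–10 h, centrifuged, plasma JBP485 by UPLC-MS/MS; n=6.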

[2] = tested on: Rattus norvegicus; experiment: (§2) Anti-hepatitis activity in ANIT-induced Sprague-Dawley rat model of liver injury assessed as reduction in serum alanine aminotransferase level at 6.25 to 12.5 mg/kg, ip administered 30 mins prior to ANIT challenge and subsequent dosing at 8, 22, 32, and 46 hrs post ANIT challenge and measured 48 hrs post ANIT challenge; assay type: functional, organism-based
How it was run: (§3)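 ANIT (50 mg/kg ip, olive oil) cholestatic liver injury in male SD rats, 6 per group. Oral or ip dosing (UDCA 100 mg/kg po in CMC-Na) at 30 min before and 8, 22, 32 and 46 h after ANIT. Serum collected at 48 h from the abdominal aorta; ALT and AST activities measured with kits.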

[3] = Cmax in Sprague-Dawley rat assessed as JBP485 level at 100 mg/kg, po by LC-MS/MS analysis; assay type: ADME, organism-based; parameters: dose 100 mg/kg, route oral; details: in vivo
How it was run: (§4)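 Male SD rats, 200-250 g, fasted 12 h with water, n=6. Oral dose of 12 mg/kg as JBP485 equivalent; dose-effect arms at 12 and 100 mg/kg. JBP485 given iv at 6 mg/kg as the reference. Jugular blood taken at 0.083-10 h. Plasma JBP485 by UPLC-MS/MS. Absolute F = (AUCpo×Div)/(AUCiv×Dpo)×100%, using AUC0-t.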

[4] = Terminal half-life in Sprague-Dawley rat at 12 mg/kg, po by UPLC-MS/MS analysis; assay type: ADME, organism-based; details: in vivo, read-out: beta t1/2 (converted); how it was run: as §1
[5] = tested on: Rattus norvegicus; experiment: Anti-hepatitis activity in ANIT-induced Sprague-Dawley rat model of liver injury assessed as reduction in hepatocellular edema at 6.25 to 25 mg/kg, po administered 30 mins prior to ANIT challenge and subsequent dosing at 8, 22, 32, and 46 hrs post ANIT challenge and measured 48 hrs post ANIT challenge by H and E staining-based assay; assay type: functional, organism-based
How it was run: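 ANIT 50 mg/kg ip liver-injury model in male SD rats, 6 per group. Oral or ip treatment at 30 min before and 8, 22, 32 and 46 h after ANIT. Liver excised at 48 h, fixed in 4% formalin, stained with H&E, and examined microscopically for hepatocellular edema and necrosis.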

[6] = tested on: Rattus norvegicus; experiment: as §2, with “25” for “12.5”, “po” for “ip”; assay type: functional, organism-based; how it was run: as §3
[7] = AUC (0 to t) in Sprague-Dawley rat at 6 mg/kg, iv by UPLC-MS/MS analysis; assay type: ADME, organism-based; details: in vivo; how it was run: as §4
[8] = Tmax in Beagle dog assessed as JBP485 level at 12 mg/kg equiv of JBP485 administered orally by UPLC-MS/MS analysis; assay type: ADME, organism-based, Canis lupus familiaris; details: in vivo, po
How it was run: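 Male beagle dogs, 2 years old, 8–10 kg, dosed orally at 12 mg/kg (prodrug calculated as JBP485) in aqueous solution. Jugular blood taken 0.167–8 h into heparin, centrifuged, plasma JBP485 by UPLC-MS/MS; n=6.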

[9] = tested on: Rattus norvegicus; experiment: as §2, with “3.125” for “6.25”, “25” for “12.5”, “po” for “ip”; assay type: functional, organism-based; how it was run: as §3
[10] = Ratio of half-life in pH 7.2 phosphate buffer to half-life in Sprague-Dawley rat plasma; assay type: ADME
[11] = AUC (0 to t) in Beagle dog assessed as JBP485 level at 12 mg/kg equiv of JBP485 administered orally by UPLC-MS/MS analysis; assay type: ADME, organism-based, Canis lupus familiaris; details: in vivo, po
How it was run: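 Male beagle dogs, 2 years old, 8-10 kg, n=6. Single oral dose of 12 mg/kg (prodrug dosed as JBP485 equivalent) given in aqueous solution. Jugular venipuncture blood taken at 0.167-8 h into sodium heparin tubes. Plasma JBP485 measured by UPLC-MS/MS; AUC0-t and Cmax from the concentration-time profiles.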

Tmax [1] [h] | Cmax [3] [nM/ml] | half-life [4] [h] | AUCt [7] [µM·h] | Tmax [8] [h] | Ratio [10] | AUCt [11] [nM/ml.hr] | SMILES | Activity [2] | Activity [5] | Activity [6] | Activity [9]
1.25 | 95.96 | 2.12 | 194 | – | – | – | O=C1N[C@@H](CO)C(=O)N2C[C@H](O)C[C@@H]12 | Active | Active | Active | –
– | – | – | – | 0.58 | 3 to 35 | 233.25 | CC(C)[C@H](N)C(=O)OC[C@@H]1NC(=O)[C@@H]2C[C@@H](O)CN2C1=O | – | – | – | Active
